Experimental data from different studies.
Protocols differ between the studies behind these lines.
PTGS1: Prostaglandin G/H synthase 1 (PTGS1, Ovis aries, UniProt P05979)
IPMK: Inositol polyphosphate multikinase (IPMK, Homo sapiens, UniProt Q8NFU5)
MAP2K2: Dual specificity mitogen-activated protein kinase kinase 2 (MAP2K2, Homo sapiens, UniProt P36507)
rep main protease: Replicase polyprotein 1ab, main protease (rep, Porcine epidemic diarrhea virus, UniProt P0C6Y4)
rep papain-like protease: Replicase polyprotein 1ab, papain-like protease (rep, Porcine epidemic diarrhea virus, UniProt P0C6Y4)
ALDH3A1: Aldehyde dehydrogenase, dimeric NADP-preferring (ALDH3A1, Homo sapiens, UniProt P30838)

SMILES	target	read-out	mode	method	IC50 [µM]
NS(=O)(=O)c1ccc(-n2nc(C(=O)NN3C(=O)CCC3=O)cc2-c2ccccc2)cc1	PTGS1	enzyme activity	inhibitor		7.57
COCCNc1nc(NCc2cccc(C(=O)Oc3ccc(OC)cc3)c2)nc2[nH]cnc12	IPMK	enzyme activity	inhibitor		14
NS(=O)(=O)c1ccc(-n2nc(-c3nnc(CCl)o3)cc2-c2ccccc2)cc1	PTGS1	enzyme activity	inhibitor		6.72
C=CC(=O)N1CCC([C@@H]2CCNc3c(C(N)=O)c(-c4ccc(Oc5ccccc5)cc4)nn32)CC1	MAP2K2	enzyme activity	inhibitor		0.133
O=C(NCc1cc(O)c(O)c(Br)c1)c1ccco1	rep main protease	enzyme activity	inhibitor	FRET	12.2
NS(=O)(=O)c1ccc(-n2nc(-c3nnc(S)o3)cc2-c2ccccc2)cc1	PTGS1	enzyme activity	inhibitor		7.78
CC(=O)Oc1cccc(C(=O)NCc2cc(O)c(O)c(Br)c2)c1C	rep papain-like protease	enzyme activity	inhibitor	FRET	2.76
COc1cc(C=NNC(=O)c2cc(-c3ccccc3)n(-c3ccc(S(N)(=O)=O)cc3)n2)cc(OC)c1OC	PTGS1	enzyme activity	inhibitor		7.21
O=C(NCc1cc(O)c(O)c(Br)c1)N1CCCC1	rep main protease	enzyme activity	inhibitor	FRET	2.88
COc1cccc(CNc2nc(NC3CCN(C(=O)c4ccccc4)CC3)c3nc[nH]c3n2)c1	IPMK	enzyme activity	inhibitor		9
C=C1CC/C=C(\C)CC[C@@H]2[C@@H]1CC2(C)C	Transient receptor potential cation channel subfamily V member 1, non-phosphorylated (TRPV1, Homo sapiens, UniProt Q8NER1)	ion current		patch clamp	0.587
COc1cc(CNC(=O)c2ccccc2C)cc(Br)c1OC	rep main protease	enzyme activity	inhibitor	FRET	6.79
COc1cc(NC(=O)c2cnn(-c3ccc([N+](=O)[O-])cc3)c2C(F)(F)F)cc(OC)c1OC	PTGS1	enzyme activity	inhibitor		4.51
O=C(NCc1cc(O)c(O)c(Br)c1)c1nccs1	rep papain-like protease	enzyme activity	inhibitor	FRET	4.1
OC[C@H]1O[C@@H](Oc2ccc(O)c3cccc(O)c23)[C@H](O)[C@@H](O)[C@@H]1O	ALDH3A1	enzyme activity	inhibitor	fluorescence	< 10
COc1ccc(N2CCN(Cc3cn4c(-c5ccc(Br)cc5)nnc4s3)CC2)cc1	Aifm2 (Mus musculus, UniProt Q8BUE4, A354T/L360F)	enzyme activity	inhibitor	absorbance	~0.518
CC(C)N(CCC(=O)c1ccc2ccccc2c1)Cc1ccccc1	ALDH3A1	enzyme activity	inhibitor	fluorescence	< 10
CCC(C(=O)NCc1cc(O)c(O)c(Br)c1)c1ccccc1 (stereo not shown)	rep main protease	enzyme activity	inhibitor	FRET	7.53
CN1CCC(CNc2ccc3ncc(-c4cccc(OC(F)(F)F)c4)n3n2)CC1	D(1A) dopamine receptor (DRD1, Homo sapiens, UniProt P21728)	cAMP	antagonist		6.66
Cc1ccc(S(=O)(=O)[N](Nc2ccc([N+](=O)[O-])cc2[N+](=O)[O-])[Sn]([Cl])[Cl])cc1	PTGS1	enzyme activity	inhibitor		45.9
NS(=O)(=O)c1ccc(-n2nc(C(=O)NN=Cc3ccc(O)cc3)cc2-c2ccccc2)cc1	PTGS1	enzyme activity	inhibitor		3.84
COc1ccc(C(=O)NCc2cc(O)c(O)c(Br)c2)cc1	rep papain-like protease	enzyme activity	inhibitor	FRET	2.46
O=C1Nc2ccc(I)cc2/C1=C/c1cc(Br)c(O)c(Br)c1	Mitogen-activated protein kinase kinase kinase 20 (MAP3K20, Homo sapiens, UniProt Q9NYL2)	enzyme activity	inhibitor		1.13
COc1ccc(C(=O)NCc2cc(Br)c(OC)c(OC)c2)cc1	rep main protease	enzyme activity	inhibitor	FRET	5.19
COc1cc(NC(=O)c2cnn(-c3ccc([N+](=O)[O-])cc3)c2C(F)(F)F)cc(OC)c1	PTGS1	enzyme activity	inhibitor		1.74
C=CC(=O)N1CCC(CNc2ncnc(N)c2-c2ccc(Oc3ccccc3)cc2)CC1	MAP2K2	enzyme activity	inhibitor		> 5
COCCNc1nc(NCc2cccc(C(=O)Nc3ccc(OC)cc3)c2)nc2[nH]cnc12	IPMK	enzyme activity	inhibitor		63
Nc1ncnc2c1ncn2[C@@H]1C(F)=C(CO)[C@@H](O)[C@H]1O	Adenosylhomocysteinase (AHCY, Homo sapiens, UniProt P23526)	enzyme activity	inhibitor		0.15
